High-throughput results from PubChem BioAssay.
Thrombin inh: inhibitors of human thrombin | alpha-thrombin, Boc-VPR-AMC fluorogenic substrate cleavage | inhibition, % at 5 µM | 220,000 compounds, 0.26% hits;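 active means inhibition at or above 40%; inactive means inhibition below 40%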;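 further: 0% = enzyme with no compound and 100% = wells without enzyme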
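System – human alpha-thrombin protein · Reagent – Boc-VPR-AMC substrate, 15 µM final · Compound – 5 µM single dose in 0.2% DMSO · Schedule – reaction at room temperature · Technique – AMC fluorescence at 355 nm excitation and 460 nm emission · Read-out basis – % inhibition relative to enzyme controls and enzyme-free blanks · Control set – no-compound enzyme wells and no-enzyme blanks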
FXIIa inh 1536: factor XIIa (human) inhibition. purified FXIIa, Boc-QGR-AMC fluorogenic substrate, 2 h. inhibition, % at 5 µM. 220,000 compounds, 0.3% hits; in the data active means inhibition above about 40%;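 further: 0% = enzyme with no compound and 100% = blank without enzyme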
hK5 inh: inhibitors of human kallikrein 5 | Q9Y337 | recombinant hK5, fluorogenic AMC substrate cleavage | inhibition, % at 5 µM | 210,000 compounds, 0.59% hits | AID 873;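 active means inhibition of 40% or more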;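 further: 0% = enzyme controls without compound and 100% = no-enzyme blanks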
Target sequence (Q9Y337 67-293 limits assumed): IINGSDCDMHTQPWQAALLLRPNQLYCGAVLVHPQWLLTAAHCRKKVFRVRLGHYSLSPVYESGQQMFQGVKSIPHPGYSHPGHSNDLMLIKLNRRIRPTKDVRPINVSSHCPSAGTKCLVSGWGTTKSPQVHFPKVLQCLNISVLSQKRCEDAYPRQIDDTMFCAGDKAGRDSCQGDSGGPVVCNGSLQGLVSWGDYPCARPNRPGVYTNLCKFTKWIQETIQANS
Wee1 stabilizer: human Wee1 degradation inhibition, primary screen; P30291; HeLa Luc-Wee1K328M stability, luciferase luminescence; 100% = proteasome inhibitor MG132 effect; reporter increase, % at 5 µM; 220,000 compounds, 1.2% hits; AID 1321;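 active means activation above the mean of all tested compounds plus 3 SD, set per screening run, cut at about 8.8% in these data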;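 further: cells exposed to compound for 20 h before luminescence read; 0% = DMSO alone and 100% = MG132 at 30 µM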
FXIa inh: inhibitors of human coagulation factor XIa | purified FXIa, Boc-Glu-Ala-Arg-AMC fluorogenic substrate | P03951 | 220,000 compounds, 0.14% hits | inhibition, % at 5 µM;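 active means inhibition of at least 40%; inactive means inhibition below 40%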;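 further: fluorescence of freed AMC excited at 355 nm; 0% = enzyme without compound and 100% = no enzyme blank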
Starred values were filed as active, the others as inactive; . = no result given. Rows were chosen to be rich in hits. Some 2.2% of all compounds tested hit in one or more screens of this group.

SMILES	Thrombin inh	FXIIa inh 1536	hK5 inh	Wee1 stabilizer	FXIa inh
O=C(CCC1CCCN(C(=O)c2ccc3cc[nH]c3c2)C1)NCc1ccc(F)c(F)c1 (stereo not given)	-8.2	6.6	2.5	-0.5	-1.0
CCOC(=O)N1CCN(C(=O)c2ccc(OCC)cc2)CC1	-30.6	8.3	-6.6	-0.7	-2.9
CC(C)C(NC(=O)CC12CC3CC(CC(C3)C1)C2)C(=O)O (stereo not given)	-0.3	46.7*	5.6	-3.1	15.1
Cc1nnc(NC(=O)CCC(=O)NCc2ccco2)s1	2.3	14.5	-14.5	10.0*	6.8
Cc1c(C#N)c(O)n(CCO)c(=O)c1N=Nc1ccc(S(N)(=O)=O)cc1	46.7*	25.4	11.4	3.6	26.9
O=C(NCCSc1ccc(Cl)cc1)c1ccc(CN2CCOCC2)cc1	-4.5	3.1	4.8	-2.8	0.2
O=C1CC(Nc2ccccc2)C(=O)N1c1ccc(N2CCOCC2)cc1 (stereo not given)	3.8	12.3	44.8*	-0.7	2.7
COc1ccc(NC(=O)CCCSc2ccccc2)cc1	-5.0	9.1	-1.1	-0.1	-2.0
O=C(NCCc1ccccc1)c1cc(=O)c2ccccc2o1	17.0	52.0*	47.0*	-1.4	23.6
CC(OC(=O)CCN1C(=O)c2cccc([N+](=O)[O-])c2C1=O)C(=O)Nc1cc(Cl)cc(Cl)c1 (stereo not given)	-7.7	-0.1	-21.4	-2.3	-1.4
CN1C(=O)/C(=C2\SC(=S)N(CC3CCCO3)C2=O)c2ccccc21 (stereo not given)	-3.6	9.7	-35.6	4.2	-0.3
Nc1ccc(SCC(=O)Nc2cccc([N+](=O)[O-])c2)cc1	-8.2	2.9	-3.3	-0.8	-4.2
CCOC(=O)CSc1nnnn1-c1cccc2ccccc12	19.3	3.0	56.9*	-1.6	13.9
CCOC(=O)c1[nH]ncc1CN1CCN(Cc2ccc(C)cc2)C(CCO)C1 (stereo not given)	-1.1	9.6	-1.5	-0.5	3.3
COc1cc(/C=C(\C#N)C(=O)Nc2ccccc2C(=O)O)cc(Cl)c1OC	-4.6	7.0	0.3	-2.2	3.1
O=C(CN1CCN(c2ccccn2)CC1)Nc1ccccc1	1.9	16.6	-12.4	-2.9	0.6
CCOC(=O)CSc1nnc(-c2ccc(OC)cc2)n1CC	37.7	26.3	77.5*	-3.6	19.2
O=C(NNC(=S)NCc1ccccc1)c1cccc([N+](=O)[O-])c1	-5.3	1.8	-7.6	-0.2	-3.5
COc1cc(/C=C(\C#N)C(=O)Nc2cccnc2)ccc1OC(C)C	-6.4	10.6	-1.7	11.3*	2.8
Cc1ccc(NC(=O)CN(C)C(=O)CCC(=O)c2cccs2)cc1	47.2*	-2.7	14.1	1.1	6.8
CCOc1ccc(NC(=O)Nc2ccc3nccnc3c2)cc1	-0.2	7.2	-4.0	9.4*	2.4
CCN(Cc1cnn(C)c1)Cc1nc(C(c2ccccc2)c2ccccc2)no1	1.6	9.0	.	0.0	2.6
S=c1sc(SCCOc2ccccc2)nn1-c1ccccc1	-2.4	8.0	-5.7	-1.2	1.7
Cc1cccc(C(CC(=O)NCc2ccco2)c2ccccc2)c1O (stereo not given)	-0.2	7.1	-6.8	-1.6	-4.6
Cn1c(=O)cc(Nc2ccccc2)c2c(=O)n(-c3ccccc3)c(=O)n(-c3ccccc3)c21	-5.8	3.3	20.0	0.9	1.6
SMILES	Thrombin inh	FXIIa inh 1536	hK5 inh	Wee1 stabilizer	FXIa inh
Cc1c(N2C(=O)c3ccc(F)cc3C2=O)c(=O)n(-c2ccccc2)n1C	0.1	6.7	-8.8	9.6*	0.6
COc1ccc(CCNC(=O)CCCCCNc2nc(=S)[nH]c3ccccc23)cc1OC	1.1	13.4	-2.5	10.1*	12.2
COc1cc(C(=O)NC(=S)N(C)Cc2ccccc2)cc(OC)c1OC	18.9	26.3	35.6	3.0	101.5*
CCOc1ccc(C(=O)Nc2nc3ccccc3[nH]2)cc1OCC	-22.6	8.2	0.4	9.3*	-6.8
CNc1nc(C)cc(C)c1S(=O)(=O)c1ccc(C)cc1	-1.9	8.6	1.1	-1.7	-10.7
CC(Oc1ccc(Cl)cc1)c1ccc(C#N)c(=O)[nH]1 (stereo not given)	1.9	-0.8	-15.3	0.1	-7.1
C#CCSc1nncn1C(=O)/C=C/c1ccccc1	90.2*	30.6	35.4	-0.2	30.0
